In ChEMBL document CHEMBL3232774, “Symmetric bis-chalcones as a new type of breast cancer resistance protein inhibitors with a mechanism different from that of chromones” (J Med Chem, 2014):

Key:
ABCG2 ATPase = biological target: T1, ABCG2 ATPase (Homo sapiens, UniProt Q9UNQ0); test: Activation of human ABCG2 transfected in Sf9 insect cells assessed as stimulation of basal ATPase activity in absence of substrate drug after 30 mins by colorimetry; settings: Sf9 insect cells transfected with human ABCG2, read-out: FC
T1 sequence (Q9UNQ0 whole entry): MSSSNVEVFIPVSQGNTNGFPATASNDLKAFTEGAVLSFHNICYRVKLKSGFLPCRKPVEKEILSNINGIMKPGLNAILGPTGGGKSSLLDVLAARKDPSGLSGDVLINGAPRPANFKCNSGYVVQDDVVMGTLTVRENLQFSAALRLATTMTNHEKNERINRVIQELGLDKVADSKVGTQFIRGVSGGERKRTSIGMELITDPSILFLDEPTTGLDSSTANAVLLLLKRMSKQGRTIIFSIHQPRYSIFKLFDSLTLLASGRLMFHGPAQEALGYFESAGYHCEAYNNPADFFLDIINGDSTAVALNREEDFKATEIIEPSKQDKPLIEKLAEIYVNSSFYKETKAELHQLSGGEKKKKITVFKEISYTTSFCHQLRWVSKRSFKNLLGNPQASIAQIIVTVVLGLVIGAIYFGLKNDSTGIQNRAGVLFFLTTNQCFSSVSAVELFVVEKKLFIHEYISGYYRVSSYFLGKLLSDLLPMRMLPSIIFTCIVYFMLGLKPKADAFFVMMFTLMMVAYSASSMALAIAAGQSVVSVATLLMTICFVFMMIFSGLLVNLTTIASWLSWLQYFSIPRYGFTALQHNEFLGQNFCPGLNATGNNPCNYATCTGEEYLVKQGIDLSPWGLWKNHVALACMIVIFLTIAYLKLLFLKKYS
Summary of the method: (§1)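 Cholesterol-loaded membranes from Sf9 cells overexpressing human ABCG2 (0.5 mg/mL; 10 μg/sample) in 50 mM Tris-HCl, 50 mM NaCl, pH 8.0, with or without 0.33 mM orthovanadate, no transport substrate; started with 3.9 mM ATP-Mg, 30 min at 37 °C; stopped with SDS; phosphate released read with molybdate/ascorbic acid at 880 nm; vanadate-sensitive basal activity taken as 100%.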

HEK293 = test: Cytotoxicity against HEK293 cells overexpressing ABCG2 at 0.1 uM after 72 hrs by MTT assay; format: ADME, cell-based; settings: human, hek293, 72 h
Summary of the method: (§2)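 HEK293-ABCG2 and vector-control HEK293-pcDNA3.1 cells were seeded at 1 × 10⁴/well and grown 24 h, then exposed 72 h to mitoxantrone (0–25 nM). ABCG2 cells were also given bis-chalcone at 0.1 or 0.5 μM. MTT was added for 4 h, formazan dissolved in DMSO/ethanol (1:1) and read at 570 nm. IC50 = mitoxantrone concentration giving 50% survival.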

[1] = biological target: Multidrug resistance-associated protein 1 (Homo sapiens, UniProt P33527); test: Inhibition of ABCC1 (unknown origin) transfected in HEK293 cells assessed as inhibition of calcein-AM efflux up to 10 uM after 30 mins by flow cytometry relative to control; format: cell-based; settings: hek293, 0.5 h
Multidrug resistance-associated protein 1, sequence (P33527 whole entry): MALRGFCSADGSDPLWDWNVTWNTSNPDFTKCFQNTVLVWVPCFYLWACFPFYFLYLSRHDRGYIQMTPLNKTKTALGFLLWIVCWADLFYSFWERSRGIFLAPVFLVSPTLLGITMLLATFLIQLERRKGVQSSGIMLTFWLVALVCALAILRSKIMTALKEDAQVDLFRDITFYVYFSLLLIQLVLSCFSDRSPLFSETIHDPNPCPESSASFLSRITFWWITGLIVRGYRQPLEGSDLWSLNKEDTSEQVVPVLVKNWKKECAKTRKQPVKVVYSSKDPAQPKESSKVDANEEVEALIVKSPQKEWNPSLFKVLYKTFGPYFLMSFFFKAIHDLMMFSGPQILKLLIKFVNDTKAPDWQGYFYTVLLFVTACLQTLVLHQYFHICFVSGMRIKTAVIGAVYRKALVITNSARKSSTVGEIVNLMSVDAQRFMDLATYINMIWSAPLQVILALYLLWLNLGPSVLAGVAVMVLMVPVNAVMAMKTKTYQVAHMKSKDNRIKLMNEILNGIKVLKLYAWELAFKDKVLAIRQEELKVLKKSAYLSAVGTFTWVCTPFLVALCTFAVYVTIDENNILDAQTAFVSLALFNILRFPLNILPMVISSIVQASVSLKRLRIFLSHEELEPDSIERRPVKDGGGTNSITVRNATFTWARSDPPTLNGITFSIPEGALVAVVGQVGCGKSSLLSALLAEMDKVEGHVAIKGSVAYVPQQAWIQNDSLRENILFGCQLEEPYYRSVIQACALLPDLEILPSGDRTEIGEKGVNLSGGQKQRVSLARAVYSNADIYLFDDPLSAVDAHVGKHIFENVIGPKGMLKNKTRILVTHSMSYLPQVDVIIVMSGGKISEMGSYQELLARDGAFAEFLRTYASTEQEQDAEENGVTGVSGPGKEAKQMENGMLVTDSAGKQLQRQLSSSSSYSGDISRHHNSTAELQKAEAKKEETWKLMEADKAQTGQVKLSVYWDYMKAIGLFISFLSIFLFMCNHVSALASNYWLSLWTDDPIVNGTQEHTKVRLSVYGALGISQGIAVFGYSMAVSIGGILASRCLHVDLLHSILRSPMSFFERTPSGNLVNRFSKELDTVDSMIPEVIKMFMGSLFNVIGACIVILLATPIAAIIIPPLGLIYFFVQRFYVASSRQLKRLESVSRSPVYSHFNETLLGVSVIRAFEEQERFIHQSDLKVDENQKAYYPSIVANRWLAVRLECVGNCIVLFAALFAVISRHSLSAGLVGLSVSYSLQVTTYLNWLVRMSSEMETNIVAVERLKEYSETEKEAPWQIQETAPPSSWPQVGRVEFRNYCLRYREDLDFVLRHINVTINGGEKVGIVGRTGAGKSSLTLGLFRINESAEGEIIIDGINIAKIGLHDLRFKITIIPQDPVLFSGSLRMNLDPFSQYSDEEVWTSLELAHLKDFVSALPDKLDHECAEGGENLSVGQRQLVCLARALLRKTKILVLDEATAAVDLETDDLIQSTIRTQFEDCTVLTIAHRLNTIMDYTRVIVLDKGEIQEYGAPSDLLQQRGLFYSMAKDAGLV
Summary of the method: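 HEK293-ABCC1 cells (2 × 10⁵/well, kept in 200 μg/mL hygromycin B) were exposed to 0.2 μM calcein-AM for 30 min at 37 °C with bis-chalcone at 1 or 10 μM. Calcein was read by FL1 flow cytometry, ≥10 000 events. Inhibition was expressed relative to HEK293/pcDNA5 cells, whose maximal accumulation equals complete inhibition.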

[2] = Selectivity ratio of EC50 for human H23 cells overexpressing ABCG2 to EC50 for human H460 cells overexpressing ABCG2; format: functional
[3] = biological target: T2, Broad substrate specificity ATP-binding cassette transporter ABCG2 (Homo sapiens, UniProt Q9UNQ0); test: Inhibition of ABCG2 (unknown origin) transfected in HEK293 cells assessed as inhibition of mitoxantrone efflux at 5 uM after 30 mins in presence of 0.1 uM chromone 1 by flow cytometry; format: cell-based
T2 sequence (Q9UNQ0 whole entry): T1 sequence (Q9UNQ0 whole entry)

[4] = biological target: T2, Broad substrate specificity ATP-binding cassette transporter ABCG2; test: Inhibition of human ABCG2 ATPase activity transfected in Sf9 insect cells using quercetin as substrate after 30 mins by colorimetry relative to control
Summary of the method: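 Vanadate-sensitive ATPase of cholesterol-loaded human ABCG2 Sf9 membranes (0.5 mg/mL; 10 μg/sample), 50 mM Tris-HCl/50 mM NaCl pH 8.0, with 2 μM quercetin. ATP-Mg 3.9 mM, 30 min, 37 °C. Phosphate measured colorimetrically at 880 nm. Coupled activity = total minus basal, taken as 100%. IC50 is the concentration giving 50% inhibition.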

[5] = biological target: T2, Broad substrate specificity ATP-binding cassette transporter ABCG2; test: Inhibition of human ABCG2 transfected in Sf9 insect cells assessed as inhibition of basal ATPase activity in absence of substrate drug after 30 mins by colorimetry; settings: sf9, 0.5 h; summary of the method: as §1
[6] = test system: ATP-binding cassette sub-family G member 2 (Homo sapiens); test: Inhibition of ABCG2-mediated mitoxantrone efflux in mitoxantrone-selected human PANC1 cells overexpressing ABCG2; settings: PANC-1
[7] = biological target: T2, Broad substrate specificity ATP-binding cassette transporter ABCG2; test: Inhibition of ABCG2 (unknown origin)-mediated mitoxantrone efflux transfected in HEK293 cells assessed as potentiation of mitoxantrone-induced cytotoxicity at 0.1 uM after 72 hrs by MTT assay; format: cell-based; settings: hek293, 72 h; summary of the method: as §2
ABCG2 = biological target: T3, ABCG2 (Homo sapiens, UniProt Q9UNQ0); test: Inhibition of ABCG2 (unknown origin) transfected in HEK293 cells assessed as inhibition of mitoxantrone efflux at 5 uM after 30 mins by flow cytometry relative to control; format: cell-based; settings: HEK293 cells transfected with ABCG2, probe mitoxantrone
T3 sequence (Q9UNQ0 whole entry): T1 sequence (Q9UNQ0 whole entry)
Summary of the method: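 HEK293-ABCG2 cells (1.5 × 10⁵/well, grown 48 h) exposed to 5 μM mitoxantrone for 30 min at 37 °C with compound (increasing concentrations up to 10 μM); washed, trypsinized, FL4 flow cytometry, ≥10 000 events.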

[8] = biological target: T2, Broad substrate specificity ATP-binding cassette transporter ABCG2; test: Inhibition of ABCG2 (unknown origin) transfected in HEK293 cells assessed as inhibition of mitoxantrone efflux at 5 uM after 30 mins in presence of 0.02 uM Ko143 by flow cytometry; format: cell-based
[9] = biological target: ATP-dependent translocase ABCB1 (Homo sapiens, UniProt P08183); test: Inhibition of ABCB1 (unknown origin) transfected in mouse NIH/3T3 cells assessed as inhibition of mitoxantrone efflux up to 10 uM after 30 mins by flow cytometry relative to control; format: cell-based; settings: nih/3t3, 0.5 h
ATP-dependent translocase ABCB1, sequence (P08183 whole entry): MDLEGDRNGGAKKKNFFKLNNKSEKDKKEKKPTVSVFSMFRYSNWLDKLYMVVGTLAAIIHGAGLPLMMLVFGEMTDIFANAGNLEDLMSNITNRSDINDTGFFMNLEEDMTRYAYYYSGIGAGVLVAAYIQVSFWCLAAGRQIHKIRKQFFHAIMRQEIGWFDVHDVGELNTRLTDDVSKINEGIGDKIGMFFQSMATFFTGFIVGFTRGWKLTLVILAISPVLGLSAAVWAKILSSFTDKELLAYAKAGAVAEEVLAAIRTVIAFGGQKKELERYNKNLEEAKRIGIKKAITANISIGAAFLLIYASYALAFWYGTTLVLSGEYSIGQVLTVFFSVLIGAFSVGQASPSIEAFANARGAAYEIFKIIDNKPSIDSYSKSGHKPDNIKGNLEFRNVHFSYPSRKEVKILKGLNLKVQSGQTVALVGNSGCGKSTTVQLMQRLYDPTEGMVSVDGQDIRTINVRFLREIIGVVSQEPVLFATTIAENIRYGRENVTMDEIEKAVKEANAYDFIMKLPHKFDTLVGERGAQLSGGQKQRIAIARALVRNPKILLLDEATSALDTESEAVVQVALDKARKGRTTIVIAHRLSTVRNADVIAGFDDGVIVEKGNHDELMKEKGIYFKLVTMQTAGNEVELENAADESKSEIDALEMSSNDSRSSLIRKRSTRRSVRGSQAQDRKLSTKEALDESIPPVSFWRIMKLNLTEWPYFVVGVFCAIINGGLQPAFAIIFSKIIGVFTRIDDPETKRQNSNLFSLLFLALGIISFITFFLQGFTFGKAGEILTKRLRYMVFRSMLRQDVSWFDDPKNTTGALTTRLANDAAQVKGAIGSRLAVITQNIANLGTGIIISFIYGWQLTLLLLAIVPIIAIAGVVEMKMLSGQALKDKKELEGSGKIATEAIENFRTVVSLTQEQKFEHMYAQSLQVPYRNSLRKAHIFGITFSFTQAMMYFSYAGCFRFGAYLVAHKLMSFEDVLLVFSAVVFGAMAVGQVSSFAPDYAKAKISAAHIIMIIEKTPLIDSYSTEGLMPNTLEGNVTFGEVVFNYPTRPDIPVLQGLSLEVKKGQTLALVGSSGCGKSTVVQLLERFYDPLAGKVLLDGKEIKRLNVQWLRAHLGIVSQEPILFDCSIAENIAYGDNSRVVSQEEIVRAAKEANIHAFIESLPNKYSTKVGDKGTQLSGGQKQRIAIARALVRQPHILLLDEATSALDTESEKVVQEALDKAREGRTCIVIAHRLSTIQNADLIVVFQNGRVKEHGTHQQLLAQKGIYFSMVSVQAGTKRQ
Summary of the method: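 NIH-3T3-ABCB1 cells (1.5 × 10⁵/well, 48 h, kept in 60 ng/mL colchicine) were given 5 μM mitoxantrone for 30 min at 37 °C with bis-chalcone at 1 or 10 μM. Fluorescence was read by FL4 flow cytometry, ≥10 000 events. Inhibition was expressed relative to parental NIH-3T3 cells, whose maximal accumulation was taken as complete inhibition.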

PANC-1 = test: Selectivity ratio of EC50 for human PANC1 cells overexpressing ABCG2 to EC50 for human H460 cells overexpressing ABCG2; format: functional
[10] = biological target: T2, Broad substrate specificity ATP-binding cassette transporter ABCG2; test: Inhibition of ABCG2 (unknown origin) transfected in HEK293 cells assessed as inhibition of mitoxantrone efflux after 30 mins by flow cytometry relative to control; format: cell-based

- fold induction at 0.5 h (ABCG2 ATPase): 1.6
- inhibition (INH) [1]: Not Active
- IC50 [4]: 190 nM
- inhibition (INH) [5]: Not Active
Compound: COc1cccc(OC)c1/C=C/C(=O)c1ccc(C(=O)/C=C/c2c(OC)cccc2OC)cc1
- Activity (HEK293): Non-toxic
- Ratio EC50 [2]: 3
- EC50 [3]: 15 nM
- EC50 [6]: 210 nM
- inhibition (INH) [7]: Active
- inhibition at 0.5 h, 5 µM (ABCG2): 108%
- EC50 [8]: 126 nM
- inhibition (INH) [9]: Not Active
- Ratio EC50 (PANC-1): 3
- EC50 [10]: 200 nM
